In ChEMBL document CHEMBL4190362, “Synthesis, biological evaluation and quantitative structure-active relationships of 1,3-thiazolidin-4-one derivatives. A promising chemical scaffold endowed with high antifungal potency and low cytotoxicity” (Eur J Med Chem, 2017):

Assays:
Staphylococcus aureus = test: Antibacterial activity against Staphylococcus aureus assessed as inhibition of microbial growth incubated for 18 to 22 hrs by broth microdilution method; format: functional
How it was run: (§1)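 Broth microdilution in Mueller-Hinton II broth following NCCLS recommendations; compounds dissolved in DMSO.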

Staphylococcus warneri = test: Antibacterial activity against Staphylococcus warneri assessed as inhibition of microbial growth incubated for 18 to 22 hrs by broth microdilution method; format: functional; how it was run: as §1
Enterococcus faecalis = test: Antibacterial activity against Streptococcus faecalis assessed as inhibition of microbial growth incubated for 18 to 22 hrs by broth microdilution method; format: functional; how it was run: as §1
Escherichia coli = test: Antibacterial activity against Escherichia coli assessed as inhibition of microbial growth incubated for 18 to 22 hrs by broth microdilution method; format: functional; how it was run: as §1
Proteus mirabilis = test: Antibacterial activity against Proteus mirabilis assessed as inhibition of microbial growth incubated for 18 to 22 hrs by broth microdilution method; format: functional; how it was run: as §1
Enterobacter = test: Antibacterial activity against Enterobacter spp. assessed as inhibition of microbial growth incubated for 18 to 22 hrs by broth microdilution method; format: functional; how it was run: as §1
Klebsiella oxytoca = test: Antibacterial activity against Klebsiella oxytoca assessed as inhibition of microbial growth incubated for 18 to 22 hrs by broth microdilution method; format: functional; how it was run: as §1
Candida albicans = test: Antifungal activity against Candida albicans clinical isolates assessed as inhibition of microbial growth incubated for 24 hrs by broth microdilution method; format: functional
How it was run: (§2)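 Twenty-two clinical Candida isolates (8 C. albicans, 4 C. glabrata, 3 C. tropicalis, 3 C. krusei, 2 C. parapsilosis, 2 C. sake) were identified by colony morphology and biochemistry and subcultured at 35 °C for purity. Compounds were dissolved in DMSO and tested by broth microdilution in Sabouraud dextrose broth per NCCLS/CLSI/EUCAST guidance. Values are geometric mean MIC per species (µg/mL).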

Nakaseomyces glabratus = test: Antifungal activity against Candida glabrata clinical isolates assessed as inhibition of microbial growth incubated for 24 hrs by broth microdilution method; format: functional; how it was run: as §2
Candida tropicalis = test: Antifungal activity against Candida tropicalis clinical isolates assessed as inhibition of microbial growth incubated for 24 hrs by broth microdilution method; format: functional; how it was run: as §2
Pichia kudriavzevii = test: Antifungal activity against Candida krusei clinical isolates assessed as inhibition of microbial growth incubated for 24 hrs by broth microdilution method; format: functional; how it was run: as §2
Candida parapsilosis = test: Antifungal activity against Candida parapsilosis clinical isolates assessed as inhibition of microbial growth incubated for 24 hrs by broth microdilution method; format: functional; settings: Lodderomyces parapsilosis; how it was run: as §2
[Candida] sake = Antifungal activity against Candida sake clinical isolates assessed as inhibition of microbial growth incubated for 24 hrs by broth microdilution method; format: functional; settings: Fermentozyma sake; how it was run: as §2
[1] = test system: Streptococcus alpha-hemolyticus (Streptococcus sp.); test: Antibacterial activity against Streptococcus Streptococcus alpha hemolyticus assessed as inhibition of microbial growth incubated for 18 to 22 hrs by broth microdilution method

SMILES | MIC (Staphylococcus aureus) | MIC (Staphylococcus warneri) | MIC (Enterococcus faecalis) | MIC (Escherichia coli) | MIC (Proteus mirabilis) | MIC (Enterobacter) | MIC (Klebsiella oxytoca) | MIC (Candida albicans) | MIC (Nakaseomyces glabratus) | MIC (Candida tropicalis) | MIC (Pichia kudriavzevii) | MIC (Candida parapsilosis) | MIC ([Candida] sake) | MIC [1]
CC(C)(O/N=C(\C(=O)N[C@@H]1C(=O)N2C(C(=O)[O-])=C(C[n+]3ccccc3)CS[C@H]12)c1csc(N)n1)C(=O)O [CEFTAZIDIME] | 8 µg/mL | 8 µg/mL | 8 µg/mL | 8 µg/mL | 8 µg/mL | 8 µg/mL | 8 µg/mL |  |  |  |  |  |  | 8 µg/mL
O=C1CS/C(=N/N=C\c2cccs2)N1Cc1ccccc1 | ≥ 256 µg/mL | ≥ 256 µg/mL | ≥ 256 µg/mL | ≥ 256 µg/mL | ≥ 256 µg/mL | ≥ 256 µg/mL | ≥ 256 µg/mL | 8 µg/mL | 8 µg/mL | 8 µg/mL | 32 µg/mL | 32 µg/mL | 32 µg/mL | 
O=C1CS/C(=N/N=C\c2cccc([N+](=O)[O-])c2)N1Cc1ccccc1 | ≥ 256 µg/mL | ≥ 256 µg/mL | ≥ 256 µg/mL | ≥ 256 µg/mL | ≥ 256 µg/mL | ≥ 256 µg/mL | ≥ 256 µg/mL | 2 µg/mL | 2 µg/mL | 2 µg/mL | 2 µg/mL | 2 µg/mL | 8 µg/mL | 
CC(C)=C/C(C)=N\N=C1\SCC(=O)N1Cc1ccccc1 | ≥ 256 µg/mL | ≥ 256 µg/mL | ≥ 256 µg/mL | ≥ 256 µg/mL | ≥ 256 µg/mL | ≥ 256 µg/mL | ≥ 256 µg/mL | 128 µg/mL | 2 µg/mL | 128 µg/mL | 8 µg/mL | 8 µg/mL | 8 µg/mL | 
CC1CCC(=N/N=C2/SCC(=O)N2Cc2ccccc2)CC1 (centres undefined) | ≥ 256 µg/mL | ≥ 256 µg/mL | ≥ 256 µg/mL | ≥ 256 µg/mL | ≥ 256 µg/mL | ≥ 256 µg/mL | ≥ 256 µg/mL | 8 µg/mL | 8 µg/mL | 16 µg/mL | 16 µg/mL | 16 µg/mL | 16 µg/mL | 
C/C(CC(C)C)=N/N=C1/SCC(=O)N1Cc1ccccc1 | ≥ 256 µg/mL | ≥ 256 µg/mL | ≥ 256 µg/mL | ≥ 256 µg/mL | ≥ 256 µg/mL | ≥ 256 µg/mL | ≥ 256 µg/mL | 8 µg/mL | 8 µg/mL | 16 µg/mL | 16 µg/mL | 16 µg/mL | 16 µg/mL | 
C/C(=N/N=C1/SCC(=O)N1Cc1ccccc1)c1c[nH]c2ccccc12 | ≥ 256 µg/mL | ≥ 256 µg/mL | ≥ 256 µg/mL | ≥ 256 µg/mL | ≥ 256 µg/mL | ≥ 256 µg/mL | ≥ 256 µg/mL | 8 µg/mL | 4 µg/mL | 16 µg/mL | 4 µg/mL | 32 µg/mL | 8 µg/mL | 
O=C1CS/C(=N/N=C2CCCCCC2)N1Cc1ccccc1 | ≥ 256 µg/mL | ≥ 256 µg/mL | ≥ 256 µg/mL | ≥ 256 µg/mL | ≥ 256 µg/mL | ≥ 256 µg/mL | ≥ 256 µg/mL | 256 µg/mL | 256 µg/mL | 256 µg/mL | 256 µg/mL | 256 µg/mL | 256 µg/mL | 
C/C(=N/N=C1/SCC(=O)N1Cc1ccccc1)c1ccccc1[N+](=O)[O-] | ≥ 256 µg/mL | ≥ 256 µg/mL | ≥ 256 µg/mL | ≥ 256 µg/mL | ≥ 256 µg/mL | ≥ 256 µg/mL | ≥ 256 µg/mL | 2 µg/mL | 2 µg/mL | 2 µg/mL | 8 µg/mL | 2 µg/mL | 4 µg/mL | 
O=C1CS/C(=N/N=C\c2ccc([N+](=O)[O-])cc2)N1Cc1ccccc1 | ≥ 256 µg/mL | ≥ 256 µg/mL | ≥ 256 µg/mL | ≥ 256 µg/mL | ≥ 256 µg/mL | ≥ 256 µg/mL | ≥ 256 µg/mL | 4 µg/mL | 2 µg/mL | 8 µg/mL | 16 µg/mL | 2 µg/mL | 4 µg/mL | 
CCCCC/C(C)=N\N=C1\SCC(=O)N1Cc1ccccc1 | ≥ 256 µg/mL | ≥ 256 µg/mL | ≥ 256 µg/mL | ≥ 256 µg/mL | ≥ 256 µg/mL | ≥ 256 µg/mL | ≥ 256 µg/mL | 8 µg/mL | 8 µg/mL | 16 µg/mL | 16 µg/mL | 16 µg/mL | 16 µg/mL | 
CC1CCCC/C1=N/N=C1/SCC(=O)N1Cc1ccccc1 (centres undefined) | ≥ 256 µg/mL | ≥ 256 µg/mL | ≥ 256 µg/mL | ≥ 256 µg/mL | ≥ 256 µg/mL | ≥ 256 µg/mL | ≥ 256 µg/mL | 16 µg/mL | 2 µg/mL | 32 µg/mL | 16 µg/mL | 4 µg/mL | 16 µg/mL | 

The next lines start with results.

MIC (Staphylococcus aureus) | MIC (Staphylococcus warneri) | MIC (Enterococcus faecalis) | MIC (Escherichia coli) | MIC (Proteus mirabilis) | MIC (Enterobacter) | MIC (Klebsiella oxytoca) | MIC (Candida albicans) | MIC (Nakaseomyces glabratus) | MIC (Candida tropicalis) | MIC (Pichia kudriavzevii) | MIC (Candida parapsilosis) | MIC ([Candida] sake) | SMILES | MIC [1]
≥ 256 µg/mL | ≥ 256 µg/mL | ≥ 256 µg/mL | ≥ 256 µg/mL | ≥ 256 µg/mL | ≥ 256 µg/mL | ≥ 256 µg/mL | 4 µg/mL | 4 µg/mL | 4 µg/mL | 8 µg/mL | 16 µg/mL | 16 µg/mL | C/C(=N/N=C1\NC(=O)CS1)c1ccc2ccc3ccccc3c2c1 | ≥ 256 µg/mL
≥ 256 µg/mL | ≥ 256 µg/mL | ≥ 256 µg/mL | ≥ 256 µg/mL | ≥ 256 µg/mL | ≥ 256 µg/mL | ≥ 256 µg/mL | 256 µg/mL | 256 µg/mL | 256 µg/mL | 256 µg/mL | 256 µg/mL | 256 µg/mL | O=C1CS/C(=N/N=C\c2ccncc2)N1 | ≥ 256 µg/mL
≥ 256 µg/mL | ≥ 256 µg/mL | ≥ 256 µg/mL | ≥ 256 µg/mL | ≥ 256 µg/mL | ≥ 256 µg/mL | ≥ 256 µg/mL | 8 µg/mL | 8 µg/mL | 8 µg/mL | 2 µg/mL | 2 µg/mL | 2 µg/mL | CC1CCC/C(=N/N=C2\NC(=O)CS2)C1 (centres undefined) | ≥ 256 µg/mL
≥ 256 µg/mL | ≥ 256 µg/mL | ≥ 256 µg/mL | ≥ 256 µg/mL | ≥ 256 µg/mL | ≥ 256 µg/mL | ≥ 256 µg/mL | 16 µg/mL | 8 µg/mL | 16 µg/mL | 8 µg/mL | 4 µg/mL | 8 µg/mL | O=C1CS/C(=N/N=C\c2cccc([N+](=O)[O-])c2)N1 | ≥ 256 µg/mL
≥ 256 µg/mL | ≥ 256 µg/mL | ≥ 256 µg/mL | ≥ 256 µg/mL | ≥ 256 µg/mL | ≥ 256 µg/mL | ≥ 256 µg/mL | 2 µg/mL | 2 µg/mL | 2 µg/mL | 2 µg/mL | 2 µg/mL | 4 µg/mL | C=CCC/C(C)=N\N=C1/NC(=O)CS1 | ≥ 256 µg/mL
≥ 256 µg/mL | ≥ 256 µg/mL | ≥ 256 µg/mL | ≥ 256 µg/mL | ≥ 256 µg/mL | ≥ 256 µg/mL | ≥ 256 µg/mL | 8 µg/mL | 2 µg/mL | 32 µg/mL | 8 µg/mL | 32 µg/mL | 8 µg/mL | CC(=O)c1ccc(/C(C)=N\N=C2\SCC(=O)N2Cc2ccccc2)cc1 | 
≥ 256 µg/mL | ≥ 256 µg/mL | ≥ 256 µg/mL | ≥ 256 µg/mL | ≥ 256 µg/mL | ≥ 256 µg/mL | ≥ 256 µg/mL | 32 µg/mL | 2 µg/mL | 32 µg/mL | 8 µg/mL | 8 µg/mL | 8 µg/mL | CCC(CC)=N/N=C1/SCC(=O)N1Cc1ccccc1 | 
≥ 256 µg/mL | ≥ 256 µg/mL | ≥ 256 µg/mL | ≥ 256 µg/mL | ≥ 256 µg/mL | ≥ 256 µg/mL | ≥ 256 µg/mL | 256 µg/mL | 256 µg/mL | 256 µg/mL | 256 µg/mL | 256 µg/mL | 256 µg/mL | O=C1CS/C(=N/N=C\c2cccnc2)N1Cc1ccccc1 | 
≥ 256 µg/mL | ≥ 256 µg/mL | ≥ 256 µg/mL | ≥ 256 µg/mL | ≥ 256 µg/mL | ≥ 256 µg/mL | ≥ 256 µg/mL | 8 µg/mL | 8 µg/mL | 8 µg/mL | 8 µg/mL | 8 µg/mL | 8 µg/mL | O=C1CS/C(=N/N=C2CCCCCCC2)N1Cc1ccccc1 | 
≥ 256 µg/mL | ≥ 256 µg/mL | ≥ 256 µg/mL | ≥ 256 µg/mL | ≥ 256 µg/mL | ≥ 256 µg/mL | ≥ 256 µg/mL | 4 µg/mL | 4 µg/mL | 32 µg/mL | 16 µg/mL | 16 µg/mL | 4 µg/mL | C/C(=N/N=C1/SCC(=O)N1Cc1ccccc1)c1cccc2ccccc12 | 
≥ 256 µg/mL | ≥ 256 µg/mL | ≥ 256 µg/mL | ≥ 256 µg/mL | ≥ 256 µg/mL | ≥ 256 µg/mL | ≥ 256 µg/mL | 4 µg/mL | 4 µg/mL | 4 µg/mL | 4 µg/mL | 16 µg/mL | 2 µg/mL | O=C1CS/C(=N/N=C\c2ccccn2)N1Cc1ccccc1 | 
